Measured values: ChEMBL document CHEMBL1268833, “Molecular docking and structure-activity relationship studies on benzothiazole based non-peptidic BACE-1 inhibitors” (Bioorg Med Chem Lett, 2010)

Legend:
Beta-secretase 1 [1] = molecular target: T1, Beta-secretase 1 (Homo sapiens, UniProt P56817); assay: Inhibition of human BACE1 by FRET assay
Summary of the method: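 IC50 values were measured against BACE-1 with a FRET assay kit following an earlier-described protocol; values are means of duplicate measurements.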

Beta-secretase 1 [2] = molecular target: T1, Beta-secretase 1; assay: Inhibition of human BACE1 at 50 uM by FRET assay
Summary of the method: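 FRET assay kit for BACE-1 activity, run per a previously described protocol; each compound was tested at 50 µM as the initial screening concentration; percent inhibition is given as the mean of duplicate measurements.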

T1 sequence (P56817 whole entry): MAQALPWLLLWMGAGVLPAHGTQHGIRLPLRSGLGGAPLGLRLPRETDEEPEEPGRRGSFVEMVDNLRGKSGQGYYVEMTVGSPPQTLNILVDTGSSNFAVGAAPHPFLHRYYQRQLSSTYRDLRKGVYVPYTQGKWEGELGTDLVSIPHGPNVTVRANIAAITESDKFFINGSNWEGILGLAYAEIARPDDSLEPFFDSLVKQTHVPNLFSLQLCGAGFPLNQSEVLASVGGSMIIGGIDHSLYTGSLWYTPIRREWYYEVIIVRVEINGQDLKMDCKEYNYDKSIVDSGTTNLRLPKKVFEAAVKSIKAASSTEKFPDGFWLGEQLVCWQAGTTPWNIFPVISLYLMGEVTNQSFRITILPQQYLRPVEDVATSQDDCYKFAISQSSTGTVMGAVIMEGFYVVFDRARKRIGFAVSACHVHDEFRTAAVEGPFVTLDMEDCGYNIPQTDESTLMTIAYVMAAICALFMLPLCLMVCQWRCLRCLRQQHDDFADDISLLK

IC50 (Beta-secretase 1 [1]) [µM] | inhibition (Beta-secretase 1 [2]) [%] | SMILES
> 50 | 58 | O=C(CSc1nc2ccc(Nc3nc(N4CCCCC4)nc(N4CCCCC4)n3)cc2s1)Nc1ccccc1
 | 16 | O=C(CSc1nc2ccc(Nc3nc(N4CCOCC4)nc(N4CCOCC4)n3)cc2s1)N1CCOCC1
14.7 | 100 | O=C(CSc1nc2ccc(Nc3nc(N4CCOCC4)nc(N4CCOCC4)n3)cc2s1)N1c2ccccc2CCc2ccccc21
> 50 | 100 | CCOc1ccc(NC(=O)CSc2nc3ccc(Nc4nc(N5CCOCC5)nc(N5CCOCC5)n4)cc3s2)cc1
17.2 | 77 | CCOc1ccc(NC(=O)CSc2nc3ccc(Nc4nc(N5CCCCC5)nc(N5CCCCC5)n4)cc3s2)cc1
1.7 | 83 | O=C(CSc1nc2ccc(Nc3nc(N4CCCC4)nc(N4CCCC4)n3)cc2s1)NCc1ccccc1
 | 0 | O=C(CSc1nc2ccc(Nc3nc(N4CCOCC4)nc(N4CCOCC4)n3)cc2s1)NCCOc1ccccc1
18 | 73 | COc1ccc(OC)c(NC(=O)CSc2nc3ccc(Nc4nc(N5CCCCC5)nc(N5CCCCC5)n4)cc3s2)c1
20 | 80 | O=C(CSc1nc2ccc(Nc3nc(N4CCCCC4)nc(N4CCCCC4)n3)cc2s1)c1ccc(F)cc1
 | 0 | Cc1ccc(CNC(=O)CSc2nc3ccc(Nc4nc(N5CCOCC5)nc(N5CCOCC5)n4)cc3s2)cc1
50 | 50 | O=C(CSc1nc2ccc(Nc3nc(N4CCOCC4)nc(N4CCOCC4)n3)cc2s1)NCc1ccccc1
50 | 50 | O=C(CSc1nc2ccc(Nc3nc(N4CCOCC4)nc(N4CCOCC4)n3)cc2s1)Nc1ccccc1Cl
0.12 | 100 | O=C(CSc1nc2ccc(Nc3nc(N4CCCC4)nc(N4CCCC4)n3)cc2s1)Nc1ccccc1
0.69 | 87 | O=C(CSc1nc2ccc(Nc3nc(N4CCCC4)nc(N4CCCC4)n3)cc2s1)NCc1ccco1
20 | 93 | O=C(CSc1nc2ccc(Nc3nc(N4CCCC4)nc(N4CCCC4)n3)cc2s1)c1ccccc1
2.83 | 100 | Cc1cccc(NC(=O)CSc2nc3ccc(Nc4nc(N5CCCC5)nc(N5CCCC5)n4)cc3s2)c1C
 | 0.5 | Cc1ccccc1NC(=O)CSc1nc2ccc(Nc3nc(N4CCOCC4)nc(N4CCOCC4)n3)cc2s1
 | 0 | O=C(CSc1nc2ccc(Nc3nc(N4CCOCC4)nc(N4CCOCC4)n3)cc2s1)Nc1cccc(C(F)(F)F)c1
1.77 | 100 | CCOC(=O)CSc1nc2ccc(Nc3nc(N4CCCC4)nc(N4CCCC4)n3)cc2s1
3 | 88 | O=C(CSc1nc2ccc(Nc3nc(N4CCCC4)nc(N4CCCC4)n3)cc2s1)NCCOc1ccccc1
> 50 | 82 | Cc1cc(C)c(NC(=O)CSc2nc3ccc(Nc4nc(N5CCOCC5)nc(N5CCOCC5)n4)cc3s2)c(C)c1
 | 42 | CCOC(=O)CSc1nc2ccc(Nc3nc(N4CCOCC4)nc(N4CCOCC4)n3)cc2s1
